Laboratory results taken from ChEMBL document CHEMBL3352023, “C-terminal residue optimization and fragment merging: discovery of a potent Peptide-hybrid inhibitor of dengue protease” (ACS Med Chem Lett, 2014).
Activity calls are given as the source filed them. No cut-off for these calls is given here. Peptide text beside a SMILES is read from it. * marks the point of attachment. Bz = O=C(c1ccccc1)*

What was measured:
Genome polyprotein = Genome polyprotein (dengue virus type 2, UniProt P12823); assay: Inhibition of Dengue virus serotype 2 NS2B-NS3 protease by homogeneous fluorimetric assay
[1] = biological target: Genome polyprotein (West Nile virus) (UniProt P06935); assay: Inhibition of West Nile virus […] NS2B-NS3 protease at 50 uM by homogeneous fluorimetric assay
Sequence of Genome polyprotein (West Nile virus) (P06935 whole entry): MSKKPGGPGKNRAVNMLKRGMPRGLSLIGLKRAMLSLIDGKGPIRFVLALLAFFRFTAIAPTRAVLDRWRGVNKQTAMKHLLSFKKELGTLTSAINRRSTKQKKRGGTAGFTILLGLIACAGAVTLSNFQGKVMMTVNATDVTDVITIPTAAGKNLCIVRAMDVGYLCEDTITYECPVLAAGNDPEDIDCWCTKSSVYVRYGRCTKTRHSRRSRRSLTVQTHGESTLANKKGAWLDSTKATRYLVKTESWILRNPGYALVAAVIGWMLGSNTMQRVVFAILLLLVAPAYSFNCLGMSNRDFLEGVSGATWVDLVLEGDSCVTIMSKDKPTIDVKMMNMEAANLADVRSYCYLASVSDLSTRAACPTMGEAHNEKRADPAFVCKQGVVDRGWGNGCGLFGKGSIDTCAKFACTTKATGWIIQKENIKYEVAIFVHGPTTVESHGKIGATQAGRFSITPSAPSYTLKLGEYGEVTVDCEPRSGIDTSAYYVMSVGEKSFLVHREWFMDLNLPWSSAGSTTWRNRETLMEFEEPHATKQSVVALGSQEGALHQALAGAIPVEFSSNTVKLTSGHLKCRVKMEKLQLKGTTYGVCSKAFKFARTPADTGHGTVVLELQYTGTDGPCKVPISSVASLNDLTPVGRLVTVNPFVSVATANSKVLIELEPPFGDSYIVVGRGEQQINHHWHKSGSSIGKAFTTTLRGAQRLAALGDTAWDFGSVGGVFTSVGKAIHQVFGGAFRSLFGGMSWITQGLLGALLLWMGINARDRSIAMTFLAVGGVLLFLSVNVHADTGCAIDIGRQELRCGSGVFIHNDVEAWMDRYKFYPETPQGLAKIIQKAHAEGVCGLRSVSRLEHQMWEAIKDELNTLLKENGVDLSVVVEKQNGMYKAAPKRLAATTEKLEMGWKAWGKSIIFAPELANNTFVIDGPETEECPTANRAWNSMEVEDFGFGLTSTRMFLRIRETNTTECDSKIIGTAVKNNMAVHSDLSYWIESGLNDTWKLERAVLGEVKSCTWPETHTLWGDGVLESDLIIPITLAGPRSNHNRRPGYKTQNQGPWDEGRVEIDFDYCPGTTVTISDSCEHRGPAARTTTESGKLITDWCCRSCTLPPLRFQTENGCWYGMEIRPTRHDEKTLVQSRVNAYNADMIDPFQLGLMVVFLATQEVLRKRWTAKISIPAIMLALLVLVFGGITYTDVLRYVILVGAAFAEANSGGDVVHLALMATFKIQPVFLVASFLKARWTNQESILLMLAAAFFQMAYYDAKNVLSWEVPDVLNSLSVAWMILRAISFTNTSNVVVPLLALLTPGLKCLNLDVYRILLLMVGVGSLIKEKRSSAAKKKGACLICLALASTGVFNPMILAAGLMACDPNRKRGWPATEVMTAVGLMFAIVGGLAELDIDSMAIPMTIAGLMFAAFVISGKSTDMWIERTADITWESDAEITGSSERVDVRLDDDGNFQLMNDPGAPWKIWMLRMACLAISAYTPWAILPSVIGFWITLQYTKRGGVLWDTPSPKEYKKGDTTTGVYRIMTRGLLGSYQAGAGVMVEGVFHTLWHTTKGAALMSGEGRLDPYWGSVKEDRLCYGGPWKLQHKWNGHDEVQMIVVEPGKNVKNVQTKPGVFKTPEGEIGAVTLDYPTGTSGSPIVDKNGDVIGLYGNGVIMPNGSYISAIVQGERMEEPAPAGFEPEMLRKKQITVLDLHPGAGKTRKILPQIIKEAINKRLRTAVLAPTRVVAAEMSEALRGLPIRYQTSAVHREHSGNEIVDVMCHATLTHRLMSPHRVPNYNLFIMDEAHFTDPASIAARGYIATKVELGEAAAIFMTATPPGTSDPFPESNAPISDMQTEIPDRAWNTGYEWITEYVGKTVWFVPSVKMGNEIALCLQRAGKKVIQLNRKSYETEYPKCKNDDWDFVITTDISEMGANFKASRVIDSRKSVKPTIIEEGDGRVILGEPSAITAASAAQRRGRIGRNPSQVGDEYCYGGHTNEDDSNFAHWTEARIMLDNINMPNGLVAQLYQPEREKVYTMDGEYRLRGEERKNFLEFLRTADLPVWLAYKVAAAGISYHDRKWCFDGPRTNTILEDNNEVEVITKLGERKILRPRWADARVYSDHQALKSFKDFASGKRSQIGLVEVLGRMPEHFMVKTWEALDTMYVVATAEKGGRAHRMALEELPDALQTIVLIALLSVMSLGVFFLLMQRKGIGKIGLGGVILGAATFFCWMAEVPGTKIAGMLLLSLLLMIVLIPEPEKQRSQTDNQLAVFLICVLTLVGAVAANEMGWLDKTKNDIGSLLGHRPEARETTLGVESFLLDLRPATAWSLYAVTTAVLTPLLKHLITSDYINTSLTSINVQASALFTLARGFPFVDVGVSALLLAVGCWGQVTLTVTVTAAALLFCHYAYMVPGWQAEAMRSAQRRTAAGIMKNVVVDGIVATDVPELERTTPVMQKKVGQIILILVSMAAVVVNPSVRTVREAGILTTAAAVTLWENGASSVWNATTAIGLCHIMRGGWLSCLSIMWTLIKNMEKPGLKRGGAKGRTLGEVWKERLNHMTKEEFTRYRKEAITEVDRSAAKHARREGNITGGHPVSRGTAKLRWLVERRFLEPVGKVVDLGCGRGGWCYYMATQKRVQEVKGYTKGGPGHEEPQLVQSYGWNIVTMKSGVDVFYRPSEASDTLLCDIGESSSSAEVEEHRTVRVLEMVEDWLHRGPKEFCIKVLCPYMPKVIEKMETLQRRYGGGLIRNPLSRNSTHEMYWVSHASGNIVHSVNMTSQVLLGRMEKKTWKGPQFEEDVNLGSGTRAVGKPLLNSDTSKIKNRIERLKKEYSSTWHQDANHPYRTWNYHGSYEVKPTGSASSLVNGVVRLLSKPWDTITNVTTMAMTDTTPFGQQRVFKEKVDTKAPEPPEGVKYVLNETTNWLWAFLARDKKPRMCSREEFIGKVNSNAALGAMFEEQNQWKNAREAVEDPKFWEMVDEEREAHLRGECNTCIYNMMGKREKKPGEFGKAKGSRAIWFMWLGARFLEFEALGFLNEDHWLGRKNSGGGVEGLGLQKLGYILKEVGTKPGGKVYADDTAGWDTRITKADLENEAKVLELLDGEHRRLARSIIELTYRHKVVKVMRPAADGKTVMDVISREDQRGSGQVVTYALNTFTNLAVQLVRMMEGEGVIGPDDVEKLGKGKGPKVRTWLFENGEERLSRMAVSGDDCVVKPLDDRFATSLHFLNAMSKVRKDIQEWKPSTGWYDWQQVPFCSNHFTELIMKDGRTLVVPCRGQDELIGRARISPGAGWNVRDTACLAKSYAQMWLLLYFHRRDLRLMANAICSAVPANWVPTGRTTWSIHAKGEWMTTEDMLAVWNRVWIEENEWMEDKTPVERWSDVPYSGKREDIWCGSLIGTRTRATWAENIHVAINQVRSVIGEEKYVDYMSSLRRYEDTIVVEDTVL
How it was run: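 WNV NS2B-NS3 protease percent inhibition, homogeneous fluorimetric assay: enzyme 150 nM, inhibitor 50 μM, substrate 50 μM (Km = 212 μM); triplicate, SD below 10%.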

[2] = biological target: Genome polyprotein (dengue virus type 2) (UniProt P12823); assay: Inhibition of Dengue virus serotype 2 NS2B-NS3 protease at 50 uM by homogeneous fluorimetric assay
[3] = biological target: Prothrombin (Homo sapiens) (UniProt P00734); assay: Inhibition of thrombin (unknown origin) at 25 uM by homogeneous fluorimetric assay

Compound `CCCC[C@H](NC(=O)[C@H](CCCCN)NC(=O)[C@H](CCCNC(=N)N)NC(=O)c1ccccc1)C(N)=O` has an IC50 (Genome polyprotein) of 13.3 µM, an inhibition [1] of 7.7% and an inhibition [2] of 68.1%.
Work on `CCCC[C@H](NC(=O)[C@H](CCCCN)NC(=O)[C@H](CCCNC(=N)N)NC(=O)c1ccc(/C=C(\C#N)C(=O)NC2CC2)cc1)C(N)=O` yielded an IC50 (Genome polyprotein) of 5.3 µM, an inhibition [1] of 28% and an inhibition [2] of 88.5%.
With `CCCC[C@H](NC(=O)[C@H](CCCCN)NC(=O)[C@H](CCCNC(=N)N)NC(=O)c1ccc(/C=C2\SC(=O)N(C3CCCC3)C2=O)cc1)C(N)=O` the IC50 (Genome polyprotein) was 2.5 µM, the inhibition [1] was 51.8% and the inhibition [2] was 98.2%.
Work on `CCCC[C@@H](NC(=O)[C@H](CCCCN)NC(=O)[C@H](CCCNC(=N)N)NC(=O)c1ccccc1)C(N)=O` yielded an IC50 (Genome polyprotein) of 14.1 µM, an inhibition [1] of 16.1% and an inhibition [2] of 72.7%. It also gave an inhibition [3] of 4.9%.
`N#C/C(=C\c1ccc(C(=O)N[C@@H](CCCNC(=N)N)C(=O)N[C@@H](CCCCN)C(=O)NC(C(N)=O)c2ccccc2)cc1)C(=O)NC1CC1` (stereo not given in full) was tested, and the IC50 (Genome polyprotein) was 1.3 µM, the inhibition [1] was 90.2% and the inhibition [2] was 98.6%. It also gave an inhibition [3] of 5.6%.
Work on `N#C/C(=C\c1ccc(C(=O)N[C@@H](CCCNC(=N)N)C(=O)N[C@@H](CCCCN)C(=O)N2Cc3ccccc3CC2C(N)=O)cc1)C(=O)NC1CC1` (stereo not given in full) yielded an IC50 (Genome polyprotein) of 24.9 µM, an inhibition [1] of 38.3% and an inhibition [2] of 59.2%. The inhibition [3] was “inactive”.
With `N=C(N)NCCC[C@H](NC(=O)c1ccc(/C=C2\SC(=O)N(C3CCCC3)C2=O)cc1)C(=O)N[C@@H](CCCCN)C(=O)N1Cc2ccccc2CC1C(N)=O` (stereo not given in full) the IC50 (Genome polyprotein) was 10.5 µM, the inhibition [1] was 49.4% and the inhibition [2] was 85.7%. The inhibition [3] was 7.6%.
`CC(C)(C)[C@H](NC(=O)[C@H](CCCCN)NC(=O)[C@H](CCCNC(=N)N)NC(=O)c1ccc(/C=C(\C#N)C(=O)NC2CC2)cc1)C(N)=O` was tested, and the IC50 (Genome polyprotein) was 57.6 µM, the inhibition [1] was 26.7% and the inhibition [2] was 32.5%. It also gave an inhibition [3] of 5%.
`CC(C)(C)[C@H](NC(=O)[C@H](CCCCN)NC(=O)[C@H](CCCNC(=N)N)NC(=O)c1ccc(/C=C2\SC(=O)N(C3CCCC3)C2=O)cc1)C(N)=O` gave an IC50 (Genome polyprotein) of 29.8 µM, an inhibition [1] of 28% and an inhibition [2] of 60.6%. For the same compound, the inhibition [3] was 10.2%.
`C[C@H](NC(=O)[C@H](CCCCN)NC(=O)[C@H](CCCNC(=N)N)NC(=O)c1ccccc1)C(N)=O` (Bz-Arg-Lys-Ala-NH2) showed an IC50 (Genome polyprotein) of 35.6 µM, an inhibition [1] of 26% and an inhibition [2] of 46.6%. For the same compound, the inhibition [3] was 7.2%.
In the case of `N=C(N)NCCC[C@H](NC(=O)c1ccccc1)C(=O)N[C@@H](CCCCN)C(=O)NCC(N)=O` (Bz-Arg-Lys-Gly-NH2), the IC50 (Genome polyprotein) is reported as 21 µM, the inhibition [1] is reported as 44.6% and the inhibition [2] is reported as 70.4%. The inhibition [3] was 3.5%.
`CC[C@H](C)[C@H](NC(=O)[C@H](CCCCN)NC(=O)[C@H](CCCNC(=N)N)NC(=O)c1ccccc1)C(N)=O` (Bz-Arg-Lys-Ile-NH2) gave an IC50 (Genome polyprotein) of 28.2 µM, an inhibition [1] of 14.9% and an inhibition [2] of 56.6%. It also gave an inhibition [3] of 4.6%.
For `CC(C)C[C@H](NC(=O)[C@H](CCCCN)NC(=O)[C@H](CCCNC(=N)N)NC(=O)c1ccccc1)C(N)=O` (Bz-Arg-Lys-Leu-NH2), the IC50 (Genome polyprotein) was 22.7 µM, the inhibition [1] was 18.4% and the inhibition [2] was 63.2%. It also gave an inhibition [3] of 5.9%.
`CSCC[C@H](NC(=O)[C@H](CCCCN)NC(=O)[C@H](CCCNC(=N)N)NC(=O)c1ccccc1)C(N)=O` (Bz-Arg-Lys-Met-NH2) gave an IC50 (Genome polyprotein) of 47.5 µM, an inhibition [1] of 11.8% and an inhibition [2] of 45%. It also gave an inhibition [3] of 6.2%.
`N=C(N)NCCC[C@H](NC(=O)c1ccccc1)C(=O)N[C@@H](CCCCN)C(=O)N[C@@H](Cc1ccccc1)C(N)=O` (Bz-Arg-Lys-Phe-NH2) showed an IC50 (Genome polyprotein) of 11.9 µM, an inhibition [1] of 18.2% and an inhibition [2] of 80.7%. The inhibition [3] was 7.2%.
`N=C(N)NCCC[C@H](NC(=O)c1ccccc1)C(=O)N[C@@H](CCCCN)C(=O)N1CCC[C@H]1C(N)=O` (Bz-Arg-Lys-Pro-NH2) gave an IC50 (Genome polyprotein) of 192 µM, an inhibition [1] of 3.6% and an inhibition [2] of 20%. For the same compound, the inhibition [3] was “inactive”.
`N=C(N)NCCC[C@H](NC(=O)c1ccccc1)C(=O)N[C@@H](CCCCN)C(=O)N[C@@H](CO)C(N)=O` (Bz-Arg-Lys-Ser-NH2) gave an IC50 (Genome polyprotein) of 30.1 µM, an inhibition [1] of 21.9% and an inhibition [2] of 57.9%. The inhibition [3] was 6.2%.
